Data: ChEMBL document CHEMBL3526048, “In vitro metabolism of rivoglitazone, a novel peroxisome proliferator-activated receptor γ agonist, in rat, monkey, and human liver microsomes and freshly isolated hepatocytes” (Drug Metab Dispos, 2011)

Legend:
Cytochrome P450 2C8 = molecular target: T1, Cytochrome P450 2C8 (Homo sapiens, UniProt P10632); test: Activity of human CYP2C8 expressed in microsomes isolated from baculovirus infected insect cell assessed as enzyme-mediated compound formation treated with [14C]-rivoglitazone at 20 uM after 2 hrs by radio-HPLC/LC-MS/MS analysis in presence of NADPH-generating system and NADPH-generating system/SAM; type: ADME
T1 sequence (P10632 whole entry): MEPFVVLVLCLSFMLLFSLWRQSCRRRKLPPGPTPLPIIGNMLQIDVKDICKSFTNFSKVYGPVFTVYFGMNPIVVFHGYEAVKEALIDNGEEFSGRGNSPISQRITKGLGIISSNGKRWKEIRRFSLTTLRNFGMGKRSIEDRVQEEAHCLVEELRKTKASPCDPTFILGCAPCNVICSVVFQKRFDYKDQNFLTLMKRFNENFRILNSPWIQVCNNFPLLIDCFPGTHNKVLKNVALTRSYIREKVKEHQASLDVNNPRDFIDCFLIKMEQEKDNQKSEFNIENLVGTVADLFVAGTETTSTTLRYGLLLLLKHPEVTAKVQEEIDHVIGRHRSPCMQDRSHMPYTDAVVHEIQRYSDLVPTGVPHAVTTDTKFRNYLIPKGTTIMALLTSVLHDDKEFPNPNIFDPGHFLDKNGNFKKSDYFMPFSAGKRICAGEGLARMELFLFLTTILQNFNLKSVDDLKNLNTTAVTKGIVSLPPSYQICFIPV
Outline: (§1)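 Baculovirus/insect-cell microsomes expressing single human CYPs, 1 mg/ml protein, with 50 mM potassium phosphate (pH 7.4) or 100 mM Tris-HCl (pH 7.5). NADPH-generating system: 2 mM NADP⁺, 20 mM glucose 6-phosphate, 2 units/ml G6PDH, 10 mM MgCl₂. [¹⁴C]rivoglitazone at 20 μM, 2 h at 37°C with shaking. Control used insect-cell control supersomes. Stopped with acetonitrile; supernatant concentrated under nitrogen; metabolites analysed by radio-HPLC, LC-MS and LC-MS/MS.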

Liver microsome [1] = test: Drug level in human liver microsomes treated with [14C]-rivoglitazone at 20 uM after 2 hrs by radio-HPLC/LC-MS/MS analysis in presence of NADPH-generating system and NADPH-generating system/SAM; type: ADME
Outline: (§2)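 Pooled male liver microsomes (1 mg/ml protein; rat from 94 Sprague-Dawley, monkey from 8 cynomolgus, human from 23 donors) were incubated with [¹⁴C]rivoglitazone (20 μM). Buffer: 10 mM potassium phosphate (pH 7.4). Cofactors: NADPH-generating system (2 mM NADP⁺, 20 mM G6P, 2 U/ml G6PDH, 10 mM MgCl₂), with or without 2 mM SAM. Incubation 2 h at 37°C with shaking; controls lacked NADPH system and SAM alone. Acetonitrile stop, radio-HPLC plus LC-MS.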

Cytochrome P450 3A4 = Cytochrome P450 3A4 (Homo sapiens, UniProt P08684); test: Activity of human CYP3A4 expressed in microsomes isolated from baculovirus infected insect cell assessed as enzyme-mediated compound formation treated with [14C]-rivoglitazone at 20 uM after 2 hrs by radio-HPLC/LC-MS/MS analysis in presence of NADPH-generating system and NADPH-generating system/SAM; type: ADME
Cytochrome P450 3A5 = Cytochrome P450 3A5 (Homo sapiens, UniProt P20815); test: Activity of human CYP3A5 expressed in microsomes isolated from baculovirus infected insect cell assessed as enzyme-mediated compound formation treated with [14C]-rivoglitazone at 20 uM after 2 hrs by radio-HPLC/LC-MS/MS analysis in presence of NADPH-generating system and NADPH-generating system/SAM; type: ADME
Outline: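 cDNA-expressed human CYP3A5 in baculovirus-insect-cell microsomes (1 mg/ml protein) was incubated with [¹⁴C]rivoglitazone (20 μM) in 50 mM potassium phosphate (pH 7.4) or 100 mM Tris-HCl (pH 7.5). NADPH-generating system: 2 mM NADP⁺, 20 mM glucose 6-phosphate, 2 units/ml G6PDH, 10 mM MgCl₂. Incubation ran 2 h at 37°C with shaking; insect-cell control supersomes served as control. Acetonitrile stop, supernatant concentrated, then radio-HPLC, LC-MS and LC-MS/MS.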

Cytochrome P450 1A2 = molecular target: T2, Cytochrome P450 1A2 (Homo sapiens, UniProt P05177); test: Activity of human CYP1A2 expressed in microsomes isolated from baculovirus infected insect cell assessed as enzyme-mediated compound formation treated with [14C]-rivoglitazone at 20 uM after 2 hrs by radio-HPLC/LC-MS/MS analysis in presence of NADPH-generating system and NADPH-generating system/SAM; type: ADME; outline: as §1
T2 sequence (P05177 whole entry): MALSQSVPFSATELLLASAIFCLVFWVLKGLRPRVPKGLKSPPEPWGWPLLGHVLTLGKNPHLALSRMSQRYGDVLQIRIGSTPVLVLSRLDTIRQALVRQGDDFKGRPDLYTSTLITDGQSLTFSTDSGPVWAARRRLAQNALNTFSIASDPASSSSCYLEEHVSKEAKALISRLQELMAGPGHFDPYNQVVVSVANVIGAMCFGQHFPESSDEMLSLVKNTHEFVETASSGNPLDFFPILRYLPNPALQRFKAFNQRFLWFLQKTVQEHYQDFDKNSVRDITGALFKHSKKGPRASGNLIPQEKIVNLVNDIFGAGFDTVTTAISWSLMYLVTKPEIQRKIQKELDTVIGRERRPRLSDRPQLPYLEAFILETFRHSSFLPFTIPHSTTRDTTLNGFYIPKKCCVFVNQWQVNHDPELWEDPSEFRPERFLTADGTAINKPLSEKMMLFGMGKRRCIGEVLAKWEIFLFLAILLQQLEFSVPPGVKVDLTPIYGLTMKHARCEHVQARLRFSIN

Cytochrome P450 2D6 = Cytochrome P450 2D6 (Homo sapiens, UniProt P10635); test: Activity of human CYP2D6 expressed in microsomes isolated from baculovirus infected insect cell assessed as enzyme-mediated compound formation treated with [14C]-rivoglitazone at 20 uM after 2 hrs by radio-HPLC/LC-MS/MS analysis in presence of NADPH-generating system and NADPH-generating system/SAM; type: ADME
Hepatocyte [2] = test: Drug level in human hepatocytes treated with [14C]-rivoglitazone at 30 uM after 3 hrs by radio-HPLC/LC-MS/MS analysis in presence of NADPH-generating system and NADPH-generating system/SAM; type: ADME, cell-based
Hepatocyte [3] = test: Drug level in rat hepatocytes treated with [14C]-rivoglitazone at 30 uM after 3 hrs by radio-HPLC/LC-MS/MS analysis in presence of NADPH-generating system and NADPH-generating system/SAM; type: ADME, cell-based
Cytochrome P450 2C9 = Cytochrome P450 2C9 (Homo sapiens, UniProt P11712); test: Activity of human CYP2C9 expressed in microsomes isolated from baculovirus infected insect cell assessed as enzyme-mediated compound formation treated with [14C]-rivoglitazone at 20 uM after 2 hrs by radio-HPLC/LC-MS/MS analysis in presence of NADPH-generating system and NADPH-generating system/SAM; type: ADME
[4] = Retention time of the compound by LC-MS/MS analysis; type: physicochemical
Outline: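 LC-MS/MS used a YMC-Pack ODS-A column (1.5 × 150 mm, 5 μm) at 30°C, 0.1 ml/min. Mobile phase was water and acetonitrile, each with 0.01% TFA. Gradient: 12→60% B over 30 min, →90% B over 5 min, hold 5 min. Detection was UV 220 nm with positive ESI Q-TOF (capillary 3300 V, cone 45 V), collision energy 20 eV and xenon as collision gas.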

Liver microsome [5] = test: Drug level in Sprague-Dawley rat liver microsomes treated with [14C]-rivoglitazone at 20 uM after 2 hrs by radio-HPLC/LC-MS/MS analysis in presence of NADPH-generating system and NADPH-generating system/SAM; type: ADME; outline: as §2
Cytochrome P450 2C19 = Cytochrome P450 2C19 (Homo sapiens, UniProt P33261); test: Activity of human CYP2C19 expressed in microsomes isolated from baculovirus infected insect cell assessed as enzyme-mediated compound formation treated with [14C]-rivoglitazone at 20 uM after 2 hrs by radio-HPLC/LC-MS/MS analysis in presence of NADPH-generating system and NADPH-generating system/SAM; type: ADME; outline: as §1
[6] = Drug level in cynomolgus monkey liver microsomes treated with [14C]-rivoglitazone at 20 uM after 2 hrs by radio-HPLC/LC-MS/MS analysis in presence of NADPH-generating system and NADPH-generating system/SAM; type: ADME, Macaca fascicularis; outline: as §2
[7] = system: Hepatocyte (Macaca fascicularis); test: Drug level in monkey hepatocytes treated with [14C]-rivoglitazone at 30 uM after 3 hrs by radio-HPLC/LC-MS/MS analysis in presence of NADPH-generating system and NADPH-generating system/SAM; settings: cynomolgus monkey
Hepatocyte [8] = test: Drug level in rat hepatocytes treated with [14C]-rivoglitazone at 30 uM after 3 hrs by radio-HPLC/LC-MS/MS analysis in presence of NADPH-generating system/SAM; type: ADME, cell-based
Hepatocyte [9] = test: Drug level in human hepatocytes treated with [14C]-rivoglitazone at 30 uM after 3 hrs by radio-HPLC/LC-MS/MS analysis in presence of NADPH-generating system/SAM; type: ADME, cell-based
[10] = Drug level in cynomolgus monkey liver microsomes treated with [14C]-rivoglitazone at 20 uM after 2 hrs by radio-HPLC/LC-MS/MS analysis in presence of NADPH-generating system/SAM; type: ADME, Macaca fascicularis; outline: as §2
Liver microsome [11] = test: Drug level in Sprague-Dawley rat liver microsomes treated with [14C]-rivoglitazone at 20 uM after 2 hrs by radio-HPLC/LC-MS/MS analysis in presence of NADPH-generating system/SAM; type: ADME; outline: as §2
Liver microsome [12] = test: Drug level in human liver microsomes treated with [14C]-rivoglitazone at 20 uM after 2 hrs by radio-HPLC/LC-MS/MS analysis in presence of NADPH-generating system/SAM; type: ADME; outline: as §2
Hepatocyte [13] = test: Drug level in human hepatocytes treated with [14C]-rivoglitazone at 30 uM after 3 hrs by radio-HPLC/LC-MS/MS analysis; type: ADME, cell-based
Outline: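 Freshly isolated hepatocytes were suspended in HBSS at 2×10^6 viable cells/ml; trypan-blue viability was rat 88%, monkey 91 and 94%, human 66, 73 and 81%. Donors were rat (7 weeks, 170 g) and two male cynomolgus monkeys. Cells were incubated with [¹⁴C]rivoglitazone (30 μM) for 3 h at 37°C under 95% O₂/5% CO₂. Acetonitrile stop, sonication, samples pooled per species, supernatant analysed by radio-HPLC and LC-MS.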

Cytochrome P450 3A4, sequence (P08684 whole entry): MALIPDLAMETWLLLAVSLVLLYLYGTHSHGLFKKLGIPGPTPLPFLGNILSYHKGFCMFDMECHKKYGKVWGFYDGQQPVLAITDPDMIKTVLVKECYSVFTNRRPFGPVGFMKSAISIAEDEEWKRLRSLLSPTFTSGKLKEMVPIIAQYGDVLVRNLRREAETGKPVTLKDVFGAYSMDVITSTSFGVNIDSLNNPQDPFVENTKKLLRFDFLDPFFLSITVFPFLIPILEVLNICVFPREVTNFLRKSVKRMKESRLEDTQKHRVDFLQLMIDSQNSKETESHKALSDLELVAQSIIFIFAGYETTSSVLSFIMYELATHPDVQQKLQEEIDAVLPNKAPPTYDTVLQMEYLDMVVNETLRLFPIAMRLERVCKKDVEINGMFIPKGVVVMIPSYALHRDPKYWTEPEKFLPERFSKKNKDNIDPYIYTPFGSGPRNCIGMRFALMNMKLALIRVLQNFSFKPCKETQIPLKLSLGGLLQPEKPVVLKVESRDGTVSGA
Cytochrome P450 2C19, sequence (P33261 whole entry): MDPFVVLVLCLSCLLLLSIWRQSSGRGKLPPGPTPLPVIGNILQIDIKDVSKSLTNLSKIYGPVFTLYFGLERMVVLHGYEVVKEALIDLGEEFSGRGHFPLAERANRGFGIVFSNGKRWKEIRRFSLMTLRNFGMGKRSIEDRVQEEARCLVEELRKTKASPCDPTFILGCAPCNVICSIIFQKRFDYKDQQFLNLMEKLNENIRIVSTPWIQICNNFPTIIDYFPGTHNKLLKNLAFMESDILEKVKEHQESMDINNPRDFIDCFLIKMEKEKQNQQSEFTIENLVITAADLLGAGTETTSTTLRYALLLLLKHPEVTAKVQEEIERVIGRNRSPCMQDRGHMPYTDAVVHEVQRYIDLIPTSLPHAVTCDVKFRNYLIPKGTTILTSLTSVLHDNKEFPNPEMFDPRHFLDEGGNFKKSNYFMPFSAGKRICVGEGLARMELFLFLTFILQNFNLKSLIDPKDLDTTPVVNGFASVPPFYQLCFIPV
Cytochrome P450 3A5, sequence (P20815 whole entry): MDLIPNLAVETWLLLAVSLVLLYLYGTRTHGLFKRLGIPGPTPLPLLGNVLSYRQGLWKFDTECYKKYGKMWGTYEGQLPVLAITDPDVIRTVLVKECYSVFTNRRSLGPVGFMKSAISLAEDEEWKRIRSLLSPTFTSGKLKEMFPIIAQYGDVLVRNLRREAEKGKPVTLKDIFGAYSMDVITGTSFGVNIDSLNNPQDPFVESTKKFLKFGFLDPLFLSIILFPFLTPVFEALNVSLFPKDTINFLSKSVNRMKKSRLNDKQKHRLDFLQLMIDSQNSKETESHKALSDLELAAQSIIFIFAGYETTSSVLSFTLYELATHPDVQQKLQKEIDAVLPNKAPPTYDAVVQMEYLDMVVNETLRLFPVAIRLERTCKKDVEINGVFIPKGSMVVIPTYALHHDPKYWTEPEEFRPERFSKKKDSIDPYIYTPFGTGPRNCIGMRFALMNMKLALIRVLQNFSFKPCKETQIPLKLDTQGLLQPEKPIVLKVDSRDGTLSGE
Cytochrome P450 2D6, sequence (P10635 whole entry): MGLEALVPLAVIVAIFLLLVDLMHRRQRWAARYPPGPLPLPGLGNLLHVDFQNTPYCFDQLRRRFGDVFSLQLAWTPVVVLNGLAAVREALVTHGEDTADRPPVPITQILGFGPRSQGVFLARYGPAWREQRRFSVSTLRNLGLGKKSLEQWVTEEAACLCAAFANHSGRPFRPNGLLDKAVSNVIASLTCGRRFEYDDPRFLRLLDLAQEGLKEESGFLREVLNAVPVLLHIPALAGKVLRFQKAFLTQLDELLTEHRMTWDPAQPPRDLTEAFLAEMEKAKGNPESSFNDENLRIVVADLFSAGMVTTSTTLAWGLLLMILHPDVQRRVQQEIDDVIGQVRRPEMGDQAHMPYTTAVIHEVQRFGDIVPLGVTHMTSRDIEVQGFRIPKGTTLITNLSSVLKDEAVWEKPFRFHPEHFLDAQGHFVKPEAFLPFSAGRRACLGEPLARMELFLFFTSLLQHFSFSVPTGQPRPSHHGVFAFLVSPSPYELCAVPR
Cytochrome P450 2C9, sequence (P11712 whole entry): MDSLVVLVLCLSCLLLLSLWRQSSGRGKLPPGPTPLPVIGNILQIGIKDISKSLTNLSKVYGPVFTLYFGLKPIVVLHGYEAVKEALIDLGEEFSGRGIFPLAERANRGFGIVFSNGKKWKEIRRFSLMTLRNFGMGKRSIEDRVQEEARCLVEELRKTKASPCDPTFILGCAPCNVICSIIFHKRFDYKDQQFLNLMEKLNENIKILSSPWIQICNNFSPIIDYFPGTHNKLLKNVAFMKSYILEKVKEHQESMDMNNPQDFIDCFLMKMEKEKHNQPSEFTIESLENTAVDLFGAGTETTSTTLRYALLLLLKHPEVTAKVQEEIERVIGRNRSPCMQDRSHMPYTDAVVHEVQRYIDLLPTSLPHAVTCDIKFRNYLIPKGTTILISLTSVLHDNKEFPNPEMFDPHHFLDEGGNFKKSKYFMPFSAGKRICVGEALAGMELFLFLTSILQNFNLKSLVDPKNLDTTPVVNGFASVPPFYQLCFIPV

Drug metabolism (Cytochrome P450 2C8)	Drug metabolism (Liver microsome [1])	Drug metabolism (Cytochrome P450 3A4)	Drug metabolism (Cytochrome P450 3A5)	Drug metabolism (Cytochrome P450 1A2)	Drug metabolism (Cytochrome P450 2D6)	Drug metabolism (Hepatocyte [2])	Drug metabolism (Hepatocyte [3])	Drug metabolism (Cytochrome P450 2C9)	Retention_time [4] [min]	Drug metabolism (Liver microsome [5])	Drug metabolism (Cytochrome P450 2C19)	Drug metabolism [6]	Drug metabolism [7]	Drug metabolism (Hepatocyte [8])	Drug metabolism (Hepatocyte [9])	Drug metabolism [10]	Drug metabolism (Liver microsome [11])	Drug metabolism (Liver microsome [12])	Drug metabolism (Hepatocyte [13])	SMILES
metabolite_detected	metabolite_detected	metabolite_detected	metabolite_detected	metabolite_detected	metabolite_detected	metabolite_detected	metabolite_detected	metabolite_detected	19.2	metabolite_detected	metabolite_detected	metabolite_detected	metabolite_detected	–	–	–	–	–	–	Cn1c(COc2ccc(CC3SC(=O)NC3=O)cc2)nc2ccc(O)cc21 (centres undefined)
–	–	–	–	–	–	–	–	–	18.1	–	–	–	–	metabolite_detected	metabolite_detected	metabolite_detected	metabolite_detected	metabolite_detected	–	COc1ccc2nc(COc3ccc(CC(C(N)=O)S(C)(=O)=O)cc3)n(C)c2c1 (centres undefined)
metabolite_detected	metabolite_detected	metabolite_detected	metabolite_detected	metabolite_detected	metabolite_detected	–	–	metabolite_detected	16.3	metabolite_detected	metabolite_detected	metabolite_detected	–	–	–	–	–	–	–	COc1ccc2nc(COc3ccc(CC(O)C(N)=O)cc3)n(C)c2c1 (centres undefined)
metabolite_detected	metabolite_detected	metabolite_detected	metabolite_detected	metabolite_detected	metabolite_detected	–	–	metabolite_detected	20.2	metabolite_detected	metabolite_detected	metabolite_detected	–	–	–	–	–	–	–	COc1ccc2nc(COc3ccc(CC(S)C(N)=O)cc3)n(C)c2c1 (centres undefined)
metabolite_detected	metabolite_detected	metabolite_detected	metabolite_detected	metabolite_detected	metabolite_detected	metabolite_detected	metabolite_detected	metabolite_detected	21.5	metabolite_detected	metabolite_detected	metabolite_detected	metabolite_detected	–	–	–	–	–	–	COc1ccc2nc(COc3ccc(CC4(O)SC(=O)NC4=O)cc3)n(C)c2c1 (centres undefined)
–	–	–	–	–	–	–	–	–	17.1	–	–	–	–	–	–	–	–	–	metabolite_detected	COc1ccc2nc(COc3ccc(CC(SSCC(N)C(=O)O)C(=O)O)cc3)n(C)c2c1 (centres undefined)
–	–	–	–	–	–	–	–	–	16.1	–	–	–	–	metabolite_detected	metabolite_detected	metabolite_detected	metabolite_detected	metabolite_detected	–	COc1ccc2nc(COc3ccc(CC(C(N)=O)[S+](C)[O-])cc3)n(C)c2c1 (centres undefined)
